Source: the array DNA melting data of Ke et al. (doi:10.1101/2024.01.08.574731)

Tests used:
[1] = folding enthalpy; higher = less favourable; fluorescence melt of hairpins on a sequencing array, two-state fit; conditions: sodium 0.088 M
Method in brief: (§1)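 With Cy3 and quencher oligos annealed, library hairpins on a sequenced MiSeq flow cell were imaged for Cy3 fluorescence in 50 mM Na-HEPES pH 8.0, 25 mM NaCl, in 2.5 °C steps up to 60 °C. Melting temperature and folding enthalpy were derived from bootstrapped two-state fits of signals normalised to pre-quench Cy3 and to control constructs. Four replicates were combined by inverse variance, with fitted temperatures raised by 9.35 °C to match UV melts.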

[2] = melting temperature; fluorescence melt of hairpins on a sequencing array, two-state fit, raised by 9.35 °C to match UV melts; conditions: sodium 0.088 M
Method in brief: as §1

Sequence | folding enthalpy [1] | Tm [2]
GGTAGAGGAAACTCTACC (((((((....))))))) | -46.8 kcal/mol | 57.8 °C
GCCCCGCGAAAGCAGTGC ((.(.((....)).).)) | -11.8 kcal/mol | 34 °C
GCTTCCTCGAAAGAGAGC (((..(((....)))))) | -12.7 kcal/mol | 28.9 °C
GACTACGAAAGTAGGGTC ((((((....)))..))) | -16.5 kcal/mol | 46.7 °C
GGTGTCCGAAAGGAACC (((.(((....)))))) | -19.8 kcal/mol | 48.3 °C
GCGCTGCGAAAGCATGGC ((..(((....)))..)) | -19.4 kcal/mol | 43.6 °C
GGCATGGCGAAAGCCGCC (((..(((....)))))) | -16 kcal/mol | 59.4 °C
GATACGGGAAACCATATC ((((.((....)).)))) | -19.3 kcal/mol | 28.2 °C
GCAAACGGAAACGTTCAC (..((((....))))..) | -8.17 kcal/mol | 24.7 °C
GGATAAGGAAACTTGTCC (((.(((....))).))) | -29.6 kcal/mol | 39.2 °C
GTAAAGGGAAACCCTTAC ((((.((....)).)))) | -22.2 kcal/mol | 32.8 °C
GCGACTACGAAAGTACGC (((..(((....)))))) | -25.8 kcal/mol | 42.5 °C
GCCATTGGAAACAATAGC ((.((((....)))).)) | -13.7 kcal/mol | 33.1 °C
GTTTGAGGAAACTTAAAC ((((.((....)).)))) | -18.4 kcal/mol | 36.9 °C
GCCTATGGAAACATAGGC (((((((....))))))) | -33.8 kcal/mol | 66 °C
GACCCGGGAAACCGAGTC (((.(((....))).))) | -32.8 kcal/mol | 45.3 °C
GTTCCTGGAAACGGGAAC (((((.(....).))))) | -40.9 kcal/mol | 50.7 °C
GGTAATCGAAAGATACC (((.(((....)))))) | -27.2 kcal/mol | 40.5 °C
GATCTAAGTGTAGATC ((((((....)))))) | -28.5 kcal/mol | 39.3 °C
GAATGACGAAAGTCCTTC (((.(((....))).))) | -26.7 kcal/mol | 38.5 °C
GGAGGGAAACCTCC (((((....))))) | -26.3 kcal/mol | 54.7 °C
GATCTGCCGCCAGATC ((((((....)))))) | -31.9 kcal/mol | 51.4 °C
GTAGATCGAAAGATTAC (((.(((....)))))) | -13.5 kcal/mol | 29.3 °C

Sequence | folding enthalpy [1] | Tm [2]
GGTAATGGAAACATTACC (((((((....))))))) | -42.8 kcal/mol | 55.9 °C
GATCCCCATCGGGATC ((((((....)))))) | -35.4 kcal/mol | 58.2 °C
GATCACTACGTGATC ((((((...)))))) | -39.7 kcal/mol | 61.7 °C
GGAAAGGGAAACCTTTCC (((((((....))))))) | -41.9 kcal/mol | 55.8 °C
GGTCAGGGAAACCCAACC (((..((....))..))) | -9.32 kcal/mol | 29 °C
GATCTTATGCAAGATC ((((((....)))))) | -36.5 kcal/mol | 43 °C
GGACACGCGAAAGCGTCC (((..(((....)))))) | -9.09 kcal/mol | 42.1 °C
GGTATCCGAAAGGAACC (((.(((....)))))) | -18.8 kcal/mol | 44.4 °C
GATCAAGGATTGATC ((((((...)))))) | -38.8 kcal/mol | 49.8 °C
GTCCGCGAAAGCGCTGAC ((((((....)))..))) | -10.6 kcal/mol | 38.2 °C
GAAGTAGCGAAAGCTTTC (((..(((....)))))) | -9.46 kcal/mol | 30.3 °C
GTATGACGAAAGTCTTAC (((.(((....))).))) | -24.7 kcal/mol | 47.2 °C
GATCGACAGCTCGATC ((((((....)))))) | -41.2 kcal/mol | 49.4 °C
GCGTCGCGAAAGCCCCGC (((..((....))..))) | -19.7 kcal/mol | 43.6 °C
GCCCAAGGAAACCTGGGC (((((.(....).))))) | -43.8 kcal/mol | 54.1 °C
GGACGTGGAAACACGTTC (.(((((....))))).) | -23 kcal/mol | 53.7 °C
GATCAGGTCCTGATC ((((((...)))))) | -35.2 kcal/mol | 51.9 °C
GACCGCGAAAGCGGAGTC ((((((....)))..))) | -7.63 kcal/mol | 40.6 °C
GATCCTTCGCAGGATC ((((((....)))))) | -37.3 kcal/mol | 51.2 °C
GCCGACGGAAACGTCGAC (.(((((....))))).) | -14.9 kcal/mol | 55.4 °C
GGCCCTCGAAAGAGAGCC (((.(((....))).))) | -46.6 kcal/mol | 53.3 °C
GGGGTTTCGAAAGAACCC (((..(((....)))))) | -32.9 kcal/mol | 50.8 °C
GAGTGGAAACACTC (((((....))))) | -29.6 kcal/mol | 51 °C

Sequence | folding enthalpy [1] | Tm [2]
GTTGTGGGAAACCATGAC ((..(((....)))..)) | -30.4 kcal/mol | 34.7 °C
CGTGGGAAACCACG (((((....))))) | -34.5 kcal/mol | 58 °C
GATCTGAGAACAGATC ((((((....)))))) | -27.5 kcal/mol | 45.1 °C
GCTTGATCGAAAGATAGC (((..(((....)))))) | -17.7 kcal/mol | 29.4 °C
GGGGTTGGAAACAGCCTC (.((.((....)).)).) | -21.6 kcal/mol | 39.1 °C
GCGCCGCGAAAGCCTCGC (((..((....))..))) | -19.3 kcal/mol | 44.4 °C
GGCATGGGAAACCGTGTC (.((.((....)).)).) | -33.7 kcal/mol | 43.3 °C
GTTCTCGAAAGAGGCAAC ((((((....)))..))) | -9.31 kcal/mol | 26.6 °C
GTGCTAGGAAACTGGTAC ((.(.((....)).).)) | -18.9 kcal/mol | 32.6 °C
GAGCGCGGAAACGCACTC (((.(((....))).))) | -24.2 kcal/mol | 59 °C
GAAGAGGGAAACCCCTTC ((((.((....)).)))) | -21.2 kcal/mol | 35.7 °C
GCAAAGCGAAAGCGTTGC ((((.((....)).)))) | -26.3 kcal/mol | 65 °C
GCTTCCCCGAAAGGGAGC (((..(((....)))))) | -19.2 kcal/mol | 46.6 °C
GATCCATAAGTGGATC ((((((....)))))) | -39.2 kcal/mol | 51.9 °C
GATCCAGGGATGGATC ((((((....)))))) | -38.9 kcal/mol | 53.3 °C
GGACGGGGAAACCCACCC ((..(((....)))..)) | -10.4 kcal/mol | 26.1 °C
GCGACTCGAAAGAGCCGC (((.(((....))).))) | -47 kcal/mol | 60.2 °C
CGGACGGAAACGTACCCG ((((((....)))..))) | -14.4 kcal/mol | 34.5 °C
GGTCATGGAAACATGGCC ((.((((....)))).)) | -60.3 kcal/mol | 54.5 °C
GACTGAGGAAACTCAGTC (((((((....))))))) | -34.8 kcal/mol | 61.5 °C
GCTAGAGAAATCTAGC ((((((....)))))) | -30.4 kcal/mol | 50.3 °C
GTGTCCGAAAGGAAACAC ((((((....)))..))) | -22.4 kcal/mol | 46.5 °C
GTAGAACGAAAGTTTTAC (((.(((....))).))) | -30.6 kcal/mol | 40.2 °C

Sequence | folding enthalpy [1] | Tm [2]
GTCACAGAAATGTGAC ((((((....)))))) | -35.2 kcal/mol | 56.8 °C
GTGTGGGGAAACCTGCAC (((..((....))..))) | -31.9 kcal/mol | 44.8 °C
GCTACCGAAAGGTGTAGC ((((((....)))..))) | -21.7 kcal/mol | 47.1 °C
GTGGGGGCGAAAGCCCAC (((..(((....)))))) | -15.1 kcal/mol | 65.5 °C
GCATAGCGAAAGCTGGGC ((..(((....)))..)) | -18.1 kcal/mol | 56.5 °C
GTAGTTGGAAACAGTTAC (((..((....))..))) | -9.43 kcal/mol | 28.7 °C
GTTACGGGAAACCGTAGC (.(((((....))))).) | -18.3 kcal/mol | 48.5 °C
GCTAGCGGAAACGCCAGC (((.(((....))).))) | -23.6 kcal/mol | 48.4 °C
GCGCATGGAAACATGTGC ((.((((....)))).)) | -36.5 kcal/mol | 57.1 °C
GAAGTCCGAAAGGAGTTC (((.(((....))).))) | -33.7 kcal/mol | 55.2 °C
GTCAAGACGAAAGTCGAC (((..(((....)))))) | -13.7 kcal/mol | 43.9 °C
GCGGAAAACCGC ((((....)))) | -16.3 kcal/mol | 49.8 °C
GATCGGTTATCCGATC ((((((....)))))) | -36.8 kcal/mol | 58.9 °C
GGTAGGGGAAACCCTGTC (..((((....))))..) | -13.1 kcal/mol | 32.2 °C
GGCTCTGGAAACGGAGTC (.(((.(....).))).) | -30.2 kcal/mol | 40 °C
GATCTGGATCCAGATC ((((((....)))))) | -55.9 kcal/mol | 54.1 °C
GAGAGGCGAAAGCCCCTC (((.(((....))).))) | -17.3 kcal/mol | 51.7 °C
GAGATAGGAAACTATCCC (.(((((....))))).) | -16.4 kcal/mol | 30.1 °C
GCATACGAAAGTAATGC ((((((....))).))) | -35.4 kcal/mol | 50.1 °C
GTTCCCGAAAGGGTCAAC ((((((....)))..))) | -9.41 kcal/mol | 26.9 °C
GCCACGCGAAAGCGACGC ((..(((....)))..)) | -11.8 kcal/mol | 39.8 °C
GGTGATCGAAAGATGACC (((.(((....))).))) | -33.4 kcal/mol | 47.9 °C
GGGTTCGAAAGAAAACCC ((((((....)))..))) | -23.8 kcal/mol | 42.2 °C
